Test: Toxicity liver stage against HepG2, at 10uM
Format: cell-based
Design: test concentration 10 uM, cell line HepG2-A16-CD81EGFP
Conditions: human, HepG2-A16-CD81EGFP cells; read-out: INHIBITION
Summary of the method: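 Uninfected HepG2-A16-CD81EGFP cells, 3 × 10^3 per well, 1536-well, plated on prespotted compound at 10 μM final, parasite-free screening media added to match infected plates; puromycin 10 μM positive, DMSO 0.5% negative; run in parallel with 48 h PbLuc assay at 37 °C, 5% CO2; viability by CellTiter-Glo luminescence, normalized to controls.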

Going from `CN(Cc1ccccc1)CC(C)(C)NC(=O)c1ccc(C(N)=O)cn1` to `CC(C)Oc1cccc(CNC(=O)NC(C)(C(=O)O)c2ccco2)c1` (stereo not given), the cytotoxicity at 10 µM falls from -0.616% to -2.77%.

Going from `COc1ccc(C)cc1C(C)NCc1cnnn1C` (stereo not given) to `Cc1ccc(OCCCNC(=O)C(C)Sc2nncn2C)cc1` (stereo not given), the cytotoxicity at 10 µM falls from 0.211% to -45%.

Going from `COc1ccccc1N1CCC(CNS(=O)(=O)c2cccs2)C1` (stereo not given) to `COc1ccccc1CC(=O)N1CCC(NCc2cc[nH]c2)CC1`, the cytotoxicity at 10 µM falls from 5.66% to 0.593%.

First: Cc1noc(C)c1C(=O)NCCN1CCN(c2ccccc2)CC1
Second: Cc1noc(C)c1CN1CCN(c2ccnc(-c3ccccc3)n2)CC1
The cytotoxicity at 10 µM of the first is lower: -10.8% for the first, 6% for the second.

First: CCOc1cc(/C=C/c2ncc(C(=O)O)s2)ccc1O
Second: COc1ccc(C(=O)O)c(OCC(=O)NC(C)c2ccccc2)c1 (stereo not given)
The cytotoxicity at 10 µM of the first is lower: 0.241% for the first, 1.97% for the second.

Going from `O=C(c1cnccn1)N1CCCC2(CCN(Cc3ccc(F)cc3)C2)C1` (stereo not given) to `O=C1CCC2(CCCN(C(=O)c3ccc[nH]3)C2)CN1Cc1cccnc1` (stereo not given), the cytotoxicity at 10 µM rises from -153% to 9.88%.

Compared with `c1ccc(CN2CCc3nnc(COc4ccccn4)n3CC2)nc1`, `c1ccc(CNc2nc(N3CCOCC3)nc3nccnc23)cc1` is higher in cytotoxicity at 10 µM: -2.1% for the first, 10.5% for the second.

Compared with `CC(C)c1nc(CCNC(=O)NCc2ccnc(N(C)C)c2)cs1`, `CN(CC(=O)NCCc1ccccn1)C(=O)c1cccs1` is higher in cytotoxicity at 10 µM: -4.69% for the first, 2.26% for the second.

First: CC1=N[C@@]2(CC[C@@H]3CN(CC(=O)N(C)C)C[C@@H]32)C(=O)N1CC1CC1
Second: C[C@@H]1CN(CCc2ccccc2)C[C@]12CCN(CC(=O)N(C)C)C2=O
The cytotoxicity at 10 µM of the first is higher: -3.9% for the first, -4.19% for the second.

Compared with `Cc1cc2nc(C(C)C)cc(N3CCN(c4ccc(O)cc4)CC3)n2n1`, `Cc1ccc(-n2cc3[nH]c(=O)n(C(C)C)n3c2=O)cc1` is lower in cytotoxicity at 10 µM: 10.8% for the first, -8.9% for the second.

Compared with `Cc1noc2nc3c(c(C(=O)/N=c4\[nH]nc(C(C)C)s4)c12)CCC3`, `CCn1nc2c(cc1=O)CN(CC(=O)Nc1cc(C(C)C)no1)CC2` is higher in cytotoxicity at 10 µM: -6.53% for the first, -5.46% for the second.

Going from `O=C(NC1CC1)c1cc(Sc2ncccn2)ccn1` to `Cc1ncccc1NC(=O)[C@@H]1CCO[C@@H]2CCN(c3ccncn3)C[C@H]21`, the cytotoxicity at 10 µM rises from 0.493% to 5.59%.

Going from `CCc1nc(C2CCCN2c2ncc(C(F)(F)F)cc2Cl)no1` (stereo not given) to `CCc1nc(C2CCCN2CCCS(=O)(=O)c2ccccc2)no1` (stereo not given), the cytotoxicity at 10 µM falls from 5.64% to -6.15%.

First: COCCC(C)NC(=O)N1CCC(n2ccc(C(F)(F)F)n2)CC1 (stereo not given)
Second: CCCN1CCN(C(=O)Cn2nc(C(F)(F)F)c(Br)c2C2CC2)CC1
The cytotoxicity at 10 µM of the first is lower: -3.9% for the first, 2.2% for the second.

Going from `Cc1[nH]c2c(C)ccc(C)c2c1CC(=O)NCCNc1cccnc1` to `Cc1cn(CC(=O)N(C)Cc2cccc3ncccc23)c(=O)[nH]c1=O`, the cytotoxicity at 10 µM rises from 0.393% to 14.2%.

First: COc1ccc(CN2CCCn3cnc(COCC4CC4)c3C2)cc1
Second: COc1ccc(CN2CCO[C@H]3CN(C4CCC4)CC[C@H]3C2=O)cc1
The cytotoxicity at 10 µM of the first is higher: 11% for the first, -148% for the second.

Going from `Cn1ccnc1-c1cn(CCCc2csc(N)n2)nn1` to `Cn1ccnc1SC1CCc2ccccc2NC1=O` (stereo not given), the cytotoxicity at 10 µM falls from 0.963% to -8.75%.

Compared with `Cc1occc1C(=O)N1CC[C@@H](N2CCOCC2)[C@@H]1Cc1ccccc1`, `CN(C)[C@@H]1CCN(C(=O)C2CCOCC2)[C@H]1Cc1ccncc1` is higher in cytotoxicity at 10 µM: -4.09% for the first, 1.72% for the second.

Compared with `CN(Cc1nnc2n1CCC2)C(=O)c1ccc2c(c1)CCO2`, `CC(C)c1ncc2c(n1)CN(Cc1cccc3c1OCCO3)CC2` is higher in cytotoxicity at 10 µM: -9.33% for the first, -4.34% for the second.

Compared with `Cc1nc(C(NC(=O)CN(C)C(C)C)c2ccccc2F)no1` (stereo not given), `CN(CCc1cnn(C)c1)C(=O)C(c1ccccc1F)N(C)C` (stereo not given) is higher in cytotoxicity at 10 µM: -2.64% for the first, 3.11% for the second.

Going from `NC(=O)CNC1(c2ccc(Cl)cc2)CCCC1` to `O=C(CC1CCCC1)N1CCC2(CCN2Cc2ccc(F)cc2)C1` (stereo not given), the cytotoxicity at 10 µM falls from 13% to -5.66%.

Going from `CCN1CCN(c2cncc(Cl)n2)CC1` to `CC(=O)N1CCN(c2cc(-n3cccc3)ncn2)CC1`, the cytotoxicity at 10 µM falls from 11.6% to -2%.

Going from `COCCNC(=O)CN(C)C(C)c1nc(C)no1` (stereo not given) to `COCC(=O)N1CCCC1c1nc(O)cc(C(C)C)n1` (stereo not given), the cytotoxicity at 10 µM falls from 0.668% to -15.5%.

First: COC(=O)COn1c(SC)nc2ccccc2c1=O
Second: CCCN(Cc1ccccc1O)C(=O)Nc1cnn(CCOC)c1
The cytotoxicity at 10 µM of the first is lower: -6.53% for the first, 23.8% for the second.

First: CC(=O)N[C@@H]1CN(C(=O)c2ccncc2)C[C@H]1c1ccc(C)cc1
Second: CN(Cc1ccoc1)C(=O)C1CC(=O)N(Cc2ccncc2)C1 (stereo not given)
The cytotoxicity at 10 µM of the first is higher: 4.58% for the first, -0.766% for the second.

Going from `OCCCN(CCn1cncn1)c1ccccc1` to `CN(Cc1ccc(F)cc1)C(=O)CN1CCCCC1Cn1cncn1` (stereo not given), the cytotoxicity at 10 µM rises from -4.04% to 0.108%.

First: Cc1cc(NC2CC3(CCN(Cc4ncccc4F)C3)C2)ncn1 (stereo not given)
Second: CN(C)C(=O)c1cn[nH]c1C1(C)CCCN(Cc2ccccn2)C1 (stereo not given)
The cytotoxicity at 10 µM of the first is lower: 0.0666% for the first, 4.68% for the second.

Going from `CCOC(=O)N1CCN(C(=O)C2CC(=O)N(c3ccccc3Br)C2)CC1` (stereo not given) to `CCC(O)CN1CCN(C(=O)c2cccc(CC#N)c2)CC1` (stereo not given), the cytotoxicity at 10 µM falls from -7.22% to -11.6%.

Compared with `COc1ccc(Cl)cc1-c1cc(NC(=O)C2COCCO2)[nH]n1` (stereo not given), `O=C(NCC1CCOC1)c1ccc(-c2ccccc2)[nH]c1=O` (stereo not given) is higher in cytotoxicity at 10 µM: -29.1% for the first, -18.3% for the second.

Compared with `Cc1n[nH]c(C)c1C1COCCN1c1ncnc2sccc12` (stereo not given), `Cc1nc(C2CCN2c2ncccn2)cc(N(C)C)n1` (stereo not given) is lower in cytotoxicity at 10 µM: 23.1% for the first, -4.8% for the second.

Going from `Cc1c(C(C)N)cnn1-c1ccccn1` (stereo not given) to `Cc1ncccc1CNCC1CCN(CC(O)c2ccccc2)CC1` (stereo not given), the cytotoxicity at 10 µM falls from -3.86% to -6.76%.

Going from `Cn1cnc(S(=O)(=O)N2CCSC3(CCCCC3)C2)c1` to `Cc1ccc(CN2CCCC3(CCN(S(C)(=O)=O)C3)C2)o1` (stereo not given), the cytotoxicity at 10 µM rises from -5.95% to 2.21%.

First: CO[C@H]1CN(C(=O)c2ccnnc2)[C@@H]2COC[C@H]12
Second: CO[C@H]1CCN(Cc2c(C)noc2C)[C@@H]2CN(Cc3ccncc3)C[C@H]12
The cytotoxicity at 10 µM of the first is lower: 2.83% for the first, 5.59% for the second.

Compared with `CC(=O)N1CCC2(CC1)CN(C(=O)c1cccc3[nH]ccc13)CCO2`, `O=C(c1cccc2c1OCO2)N1CCC(N2CCCC2)CC1` is higher in cytotoxicity at 10 µM: -149% for the first, -2.35% for the second.

Compared with `COc1cccc(C(=O)N2C[C@@H]3CC[C@H]2CN(Cc2cscn2)C3)c1`, `COc1cccc(CN2CCN(C(=O)CN3CCOCC3)CC2)n1` is lower in cytotoxicity at 10 µM: 1.5% for the first, -5.7% for the second.

Going from `Cc1cccc(OC2CCN(S(=O)(=O)Cc3cccc(F)c3)CC2)n1` to `Nc1ncnc2nc(C3CCN(C(=O)Cc4ccc(F)cc4)C3)ccc12` (stereo not given), the cytotoxicity at 10 µM rises from -7.79% to 1.76%.

Going from `Cc1cccc(C(=O)N2CCN(CCOC(C)C)CC2)n1` to `Cc1cccc(C(=O)N2CCn3cc(CN4CCCCC4)nc3C2)n1`, the cytotoxicity at 10 µM falls from -0.0394% to -79%.

Compared with `CSCc1noc(C2CCC(=O)N(CCCN3CCCC3=O)C2)n1` (stereo not given), `Cc1cc(C)n(CC(=O)N2CCCCC2CCN2CCCC2=O)c(=O)n1` (stereo not given) is higher in cytotoxicity at 10 µM: 3.59% for the first, 5.09% for the second.

Compared with `COC(=O)NC1(C(=O)Nc2ccc(-c3ncc[nH]3)cc2)CCCC1`, `COC(=O)C(CNC(=O)Nc1nncs1)Cc1ccc(F)cc1` (stereo not given) is higher in cytotoxicity at 10 µM: -14.4% for the first, 0.571% for the second.

Going from `CCCc1nc(C)c(C(=O)NCCN2CCCCC2)s1` to `CC(C)c1noc(CN2CCN(CCO)CC2)n1`, the cytotoxicity at 10 µM falls from -0.906% to -5.57%.

Going from `CCC(C)NC(=O)CS(=O)(=O)Cc1ccccc1Cl` (stereo not given) to `CC(c1cccc(Cl)c1)N(C)CCS(=O)(=O)CCC(N)=O` (stereo not given), the cytotoxicity at 10 µM falls from 3.79% to -45.8%.

First: OCC(CO)Nc1cccc(C(F)(F)F)n1
Second: Cc1nc(NC(=O)COCC2CC2)ccc1Br
The cytotoxicity at 10 µM of the first is higher: 0.409% for the first, -1.51% for the second.

Going from `Cc1noc(-c2ccc(N[C@H]3CCCCNC3=O)nc2)n1` to `Cc1cc(C(=O)N2CC[C@H]3C[C@H](c4ccncn4)O[C@@H]3C2)c(C)[nH]1`, the cytotoxicity at 10 µM falls from 0.913% to -70.1%.

Going from `CCOCCN1CCN(C=C2NN=C(c3occc3C)O2)CC1CC` (stereo not given) to `c1ccc(CCN2CCCC(Cn3ccnc3)C2)cc1` (stereo not given), the cytotoxicity at 10 µM rises from -50.3% to 1.43%.

Compared with `CCc1cc(CN(C)C(=O)c2cnn[nH]2)on1`, `CCCc1nc(CN(CC)C(=O)c2ccc3[nH]cnc3c2)no1` is lower in cytotoxicity at 10 µM: 7.48% for the first, 3.98% for the second.

Going from `COCCN(Cc1ccccc1Cl)c1nc(CCN)nc2ccccc12` to `OC1(CNCCc2nc(Cc3ccccc3)no2)CNCCOC1` (stereo not given), the cytotoxicity at 10 µM falls from 12.9% to 4.43%.

Going from `CC(C)c1nc(CN2CCOC(Cn3cncn3)C2)no1` (stereo not given) to `CC(C)c1n[nH]c(C2CN(Cc3ncc[nH]3)CCO2)n1` (stereo not given), the cytotoxicity at 10 µM rises from 1.01% to 1.95%.

Going from `CC(C)C(=O)N1CC[C@@H]2CN(Cc3ccncc3)S(=O)(=O)[C@@H]2CC1` to `Cc1cc(CN2CCN(C(=O)C(C(C)C)n3cncn3)CC2)no1` (stereo not given), the cytotoxicity at 10 µM falls from 5.38% to -9.88%.

Going from `CC(C)N1CC(C(=O)N2CCc3c(nc(CC4CC4)[nH]c3=O)C2)CC1=O` (stereo not given) to `NC(=O)C1CCN(C(=O)c2cc(S(=O)(=O)N3CCCCC3)cs2)CC1`, the cytotoxicity at 10 µM falls from -8.25% to -45.1%.

Going from `CNC(=O)CNCC1(O)CCCN(Cc2ccc(F)c(F)c2)C1=O` (stereo not given) to `CS(=O)(=O)NCc1ccc(C(=O)NCc2ccc3c(c2)CCC3)o1`, the cytotoxicity at 10 µM rises from -9.88% to -5.61%.

Compared with `CN(C)c1nc(N)nc(CN2CCCC2c2ccsc2)n1` (stereo not given), `CS(=O)(=O)N1C[C@H]2CCCN(Cc3ccsc3)[C@H]2C1` is higher in cytotoxicity at 10 µM: -19.6% for the first, 6.43% for the second.

Going from `Cc1nn(C)c(N(C)C)c1CNCc1cccc(Cn2cccn2)c1` to `Cc1cnn(CCNCc2nc(-c3ccsc3)oc2C)c1`, the cytotoxicity at 10 µM falls from 1.88% to -3.55%.

First: COCc1nc(C(=O)NS(=O)(=O)c2c(C)c(C)cc(C)c2C)cs1
Second: CC(C)NC(=O)Nc1ccc(CS(C)(=O)=O)cc1
The cytotoxicity at 10 µM of the first is lower: -8.01% for the first, 1.69% for the second.

Compared with `CC(Nc1ccc(CN2CCCC2=O)cc1)c1ccc(C#N)cc1` (stereo not given), `c1cc(N2CCSCC2)ccc1CNc1cncc2nnnn12` is lower in cytotoxicity at 10 µM: 6.29% for the first, 5.51% for the second.

Going from `CN1C[C@H]2CNC[C@@]2(C(=O)NC2CCN(c3ncccc3C#N)CC2)C1` to `CSc1ccc(OC(C)C(=O)Nc2cc[nH]n2)cc1` (stereo not given), the cytotoxicity at 10 µM rises from -0.766% to 7.71%.

Reference: ChEMBL document CHEMBL4513216, “Probing the Open Global Health Chemical Diversity Library for Multistage-Active Starting Points for Next-Generation Antimalarials” (ACS Infect Dis, 2020)
